# Key:
# TK-10 = assay: Antitumor activity against human TK10 cells; type: functional
# How it was run: (§1)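 NCI in vitro disease-oriented tumour cell line screen. Read-outs are IC50 (molar concentration giving 50% growth inhibition), TGI (molar concentration giving total inhibition of net growth) and LC50 (molar concentration giving 50% net cell death). The maximal concentration tested was 100 μM.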
# NCI [1] = assay: Antitumor activity against human NCI leukemia cell line panel; type: functional, cell-based
# How it was run: (§2)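 Tested in the NCI in vitro disease-oriented human tumor cell screen. The endpoints are IC50 (molar concentration giving 50% growth inhibition), TGI (total growth inhibition) and LC50 (50% net cell death). The maximal concentration tested was 100 μM. Subpanel values are means of several individual cell lines.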
# HCT-116 = assay: Antitumor activity against human HCT116 cells; type: functional; how it was run: as §2
# UO-31 = assay: Antitumor activity against human UO31 cells; type: functional; how it was run: as §1
# OVCAR-5 = assay: Antitumor activity against human OVCAR5 cells; type: functional; how it was run: as §2
# SW-620 = assay: Antitumor activity against human SW620 cells; type: functional; how it was run: as §1
# SF-268 = assay: Antitumor activity against human SF268 cells; type: functional; how it was run: as §2
# BT-549 = assay: Antitumor activity against human BT549 cells; type: functional; how it was run: as §2
# NCI [2] = assay: Antitumor activity against human NCI breast cancer cell line panel; type: functional, cell-based; how it was run: as §2
# NCI [3] = assay: Antitumor activity against human NCI CNS cancer cell line panel; type: functional, cell-based; how it was run: as §2
# SK-MEL-28 = assay: Antitumor activity against human SK-MEL-28 cells; type: functional; how it was run: as §2
# NCI-H23 = assay: Antitumor activity against human NCI-H23 cells; type: functional; how it was run: as §2
# OVCAR-3 = assay: Antitumor activity against human OVCAR-3 cells; type: functional; how it was run: as §2
# [4] = Antitumor activity against human LOX IMV1 cells; type: functional, cell-based; how it was run: as §2
# PC-3 = assay: Antitumor activity against human PC3 cells; type: functional; how it was run: as §2
# K562 = assay: Antitumor activity against human K562 cells; type: functional; how it was run: as §2
# 786-0 = assay: Antitumor activity against human 786-0 cells; type: functional; how it was run: as §2
# NCI [5] = assay: Antitumor activity against human NCI prostate cancer cell line panel; type: functional, cell-based; how it was run: as §2
# OVCAR-8 = assay: Antitumor activity against human OVCAR8 cells; type: functional; how it was run: as §2
# HL-60 = assay: Antitumor activity against human HL60 cells; type: functional; how it was run: as §2
# COLO 205 = assay: Antitumor activity against human COLO 205 cells; type: functional; how it was run: as §2
# [6] = read-out: Log LC50 (the source's name) (converted)
smiles,measurement,setting,value
CN(/N=N/c1nc(OCc2ccccc2)c2nc[nH]c2n1)C(=O)N(C)/N=N/c1nc(OCc2ccccc2)c2nc[nH]c2n1,GI50,TK-10,26.9 µM
same,CC50,TK-10; [6],> 100 µM
same,TGI,TK-10; read-out: Log TGI (converted),> 100 µM
same,IC50,NCI [1],55 µM
same,TGI,NCI [1],> 100 µM
same,CC50,NCI [1]; read-out: LC50 (the source's name),> 100 µM
same,GI50,HCT-116,35.5 µM
same,CC50,HCT-116; [6],> 100 µM
same,TGI,HCT-116; read-out: Log TGI (converted),> 100 µM
same,GI50,UO-31,36.3 µM
same,CC50,UO-31; [6],> 100 µM
same,TGI,UO-31; read-out: Log TGI (converted),> 100 µM
same,GI50,OVCAR-5,63.1 µM
same,CC50,OVCAR-5; [6],> 100 µM
same,TGI,OVCAR-5; read-out: Log TGI (converted),> 100 µM
same,GI50,SW-620,72.4 µM
same,CC50,SW-620; [6],> 100 µM
same,TGI,SW-620; read-out: Log TGI (converted),> 100 µM
same,GI50,SF-268,47.9 µM
same,CC50,SF-268; [6],> 100 µM
same,TGI,SF-268; read-out: Log TGI (converted),> 100 µM
same,GI50,BT-549,36.3 µM
same,CC50,BT-549; [6],> 100 µM
same,TGI,BT-549; read-out: Log TGI (converted),> 100 µM
same,IC50,NCI [2],39 µM
same,TGI,NCI [2],> 100 µM
same,IC50,NCI [3],55 µM
same,TGI,NCI [3],> 100 µM
same,GI50,SK-MEL-28,> 100 µM
same,CC50,SK-MEL-28; [6],> 100 µM
same,TGI,SK-MEL-28; read-out: Log TGI (converted),> 100 µM
same,GI50,NCI-H23,34.7 µM
same,LC50 (50% net cell kill),NCI-H23,> 100 µM
same,TGI,NCI-H23; read-out: Log TGI (converted),> 100 µM
same,GI50,OVCAR-3,34.7 µM
same,LC50,OVCAR-3,> 100 µM
same,TGI,OVCAR-3; read-out: Log TGI (converted),> 100 µM
same,GI50,[4],37.2 µM
same,CC50,[4]; [6],> 100 µM
same,TGI,[4]; read-out: Log TGI (converted),> 100 µM
same,GI50,PC-3,40.7 µM
same,CC50,PC-3; [6],> 100 µM
same,TGI,PC-3; read-out: Log TGI (converted),> 100 µM
same,GI50,K562,75.9 µM
same,CC50,K562; [6],> 100 µM
same,TGI,K562; read-out: Log TGI (converted),> 100 µM
same,GI50,786-0,60.3 µM
same,LC50 (concentration giving 50% net cell death),786-0,> 100 µM
same,TGI,786-0; read-out: Log TGI (converted),> 100 µM
same,IC50,NCI [5],40 µM
same,TGI,NCI [5],> 100 µM
same,GI50,OVCAR-8,51.3 µM
same,LC50 (concentration giving 50% net cell death),OVCAR-8,> 100 µM
same,TGI,OVCAR-8; read-out: Log TGI (converted),> 100 µM
same,GI50,HL-60,63.1 µM
same,CC50,HL-60; [6],> 100 µM
same,TGI,HL-60; read-out: Log TGI (converted),> 100 µM
same,GI50,COLO 205,37.2 µM
same,CC50,COLO 205; [6],> 100 µM
same,TGI,COLO 205; read-out: Log TGI (converted),> 100 µM
